Activity calls are given as the source filed them. No cut-off for these calls is given here.
What was measured:
[1] = target: Diacylglycerol kinase alpha (Homo sapiens) (UniProt P23743); experiment: Inhibition of DGKA ATP labeling site harbouring in human A-375 cells at 0.05 uM by KiNativ Profiling analysis relative to control; assay type: cell-based
[2] = target: 3-phosphoinositide-dependent protein kinase 1 (Homo sapiens) (UniProt O15530); experiment: Inhibition of PDK1 Protein Kinase Domain in human A-375 cells at 0.05 uM by KiNativ Profiling analysis relative to control
[3] = target: Phosphatidylinositol 3-kinase catalytic subunit type 3 (Homo sapiens) (UniProt Q8NEB9); experiment: Inhibition of PIK3C3 ATP labeling site in human A-375 cells at 0.5 uM by KiNativ Profiling analysis relative to control; assay type: cell-based
[4] = target: MAP/microtubule affinity-regulating kinase 3 (Homo sapiens) (UniProt P27448); experiment: Inhibition of MARK3 Lys2 labeling site in human A-375 cells at 5 uM by KiNativ Profiling analysis relative to control; assay type: cell-based
[5] = target: Calcium/calmodulin-dependent protein kinase kinase 2 (Homo sapiens) (UniProt Q96RR4); experiment: Inhibition of CaMKK2 Lys1 labeling site in human A-375 cells at 5 uM by KiNativ Profiling analysis relative to control; assay type: cell-based
Summary of the method: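 Live A375 melanoma cells were treated with compound at 5 or 0.5 μM. The cells were then lysed, and the lysates were labeled with a lysine-reactive ATP or ADP-biotin acyl probe (KiNativ). Inhibition is the compound's protection of each kinase labeling-site peptide from probe labeling, relative to untreated control.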

[6] = target: Serine/threonine-protein kinase WNK3 (Homo sapiens) (UniProt Q9BYP7); experiment: Inhibition of Wnk3 Lys2 labeling site in human A-375 cells at 0.5 uM by KiNativ Profiling analysis relative to control; assay type: cell-based
Ephrin type-B receptor 4 = Ephrin type-B receptor 4 (Homo sapiens, UniProt P54760); experiment: Inhibition of EphB4 (unknown origin) ACT labeling site by KiNativ Profiling analysis
[7] = target: T1, Kinase suppressor of Ras 1 (Homo sapiens) (UniProt Q8IVT5); experiment: Inhibition of KSR1 ACT labeling site harbouring SKNVFYDNGK in human A-375 cells at 0.05 uM by KiNativ Profiling analysis relative to control; assay type: cell-based
T1 sequence (whole entry): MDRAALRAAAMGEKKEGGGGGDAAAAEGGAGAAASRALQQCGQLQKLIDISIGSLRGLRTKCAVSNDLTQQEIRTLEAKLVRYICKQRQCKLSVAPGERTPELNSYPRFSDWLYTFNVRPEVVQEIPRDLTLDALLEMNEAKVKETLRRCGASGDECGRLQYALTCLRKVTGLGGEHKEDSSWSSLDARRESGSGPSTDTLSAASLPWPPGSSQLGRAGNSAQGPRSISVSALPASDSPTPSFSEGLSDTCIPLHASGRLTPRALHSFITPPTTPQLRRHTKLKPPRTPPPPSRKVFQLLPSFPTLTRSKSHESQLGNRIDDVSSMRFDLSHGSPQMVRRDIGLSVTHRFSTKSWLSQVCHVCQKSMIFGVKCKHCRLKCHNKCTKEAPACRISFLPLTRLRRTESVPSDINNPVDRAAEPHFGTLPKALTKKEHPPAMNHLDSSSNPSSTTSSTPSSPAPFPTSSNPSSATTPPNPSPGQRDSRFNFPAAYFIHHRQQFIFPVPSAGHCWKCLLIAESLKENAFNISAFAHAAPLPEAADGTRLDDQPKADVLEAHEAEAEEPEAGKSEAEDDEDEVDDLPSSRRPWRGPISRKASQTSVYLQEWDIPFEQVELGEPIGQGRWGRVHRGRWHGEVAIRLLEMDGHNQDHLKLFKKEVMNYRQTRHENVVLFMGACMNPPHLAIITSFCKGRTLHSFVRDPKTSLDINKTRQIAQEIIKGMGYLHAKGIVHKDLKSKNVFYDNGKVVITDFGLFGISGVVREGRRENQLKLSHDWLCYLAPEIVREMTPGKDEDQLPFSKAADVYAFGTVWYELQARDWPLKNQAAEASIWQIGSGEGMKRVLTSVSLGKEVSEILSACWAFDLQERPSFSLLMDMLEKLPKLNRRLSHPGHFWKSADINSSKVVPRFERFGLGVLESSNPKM

[8] = target: Serine/threonine-protein kinase 25 (Homo sapiens) (UniProt O00506); experiment: Inhibition of YSK1 Lys2 labeling site in human A-375 cells at 0.05 uM by KiNativ Profiling analysis relative to control; assay type: cell-based
[9] = target: T2, Mitogen-activated protein kinase kinase kinase 3 (Homo sapiens) (UniProt Q99759); experiment: Inhibition of MAP3K3 Lys2 labeling site in human A-375 cells at 5 uM by KiNativ Profiling analysis relative to control; assay type: cell-based
T2 sequence (whole entry): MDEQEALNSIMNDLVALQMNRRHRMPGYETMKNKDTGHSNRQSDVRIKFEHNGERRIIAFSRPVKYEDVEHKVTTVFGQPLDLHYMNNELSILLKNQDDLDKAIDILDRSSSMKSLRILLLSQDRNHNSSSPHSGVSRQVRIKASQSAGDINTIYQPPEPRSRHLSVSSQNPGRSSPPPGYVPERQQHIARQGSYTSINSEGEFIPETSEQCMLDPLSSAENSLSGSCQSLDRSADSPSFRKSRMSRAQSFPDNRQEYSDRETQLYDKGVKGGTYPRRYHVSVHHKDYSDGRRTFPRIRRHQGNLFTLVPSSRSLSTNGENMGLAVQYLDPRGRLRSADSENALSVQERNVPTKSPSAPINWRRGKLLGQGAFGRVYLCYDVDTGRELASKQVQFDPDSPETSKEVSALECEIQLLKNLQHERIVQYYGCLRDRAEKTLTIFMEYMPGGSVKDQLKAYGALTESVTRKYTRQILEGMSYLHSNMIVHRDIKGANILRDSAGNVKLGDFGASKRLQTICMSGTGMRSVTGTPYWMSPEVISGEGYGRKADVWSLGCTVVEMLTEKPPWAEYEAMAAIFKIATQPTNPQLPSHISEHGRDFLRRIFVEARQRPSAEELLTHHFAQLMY

[10] = target: STE20-like serine/threonine-protein kinase (Homo sapiens) (UniProt Q9H2G2); experiment: Inhibition of SLK Lys1 labeling site in human A-375 cells at 0.05 uM by KiNativ Profiling analysis relative to control; assay type: cell-based
[11] = target: Serine/threonine-protein kinase WNK4 (Homo sapiens) (UniProt Q96J92); experiment: Inhibition of Wnk4 ACT labeling site in human A-375 cells at 0.5 uM by KiNativ Profiling analysis relative to control; assay type: cell-based
GEN2.2 = experiment: Inhibition of CL097 induced IKKalpha/beta phosphorylation level in human GEN2.2 cells at 1 uM preincubated with compound for 1 hr followed by CL097 stimulation and measured after 30 mins by Western blot analysis; assay type: functional, cell-based

Diacylglycerol kinase alpha (Homo sapiens), sequence (P23743 whole entry, the tested form may be a part): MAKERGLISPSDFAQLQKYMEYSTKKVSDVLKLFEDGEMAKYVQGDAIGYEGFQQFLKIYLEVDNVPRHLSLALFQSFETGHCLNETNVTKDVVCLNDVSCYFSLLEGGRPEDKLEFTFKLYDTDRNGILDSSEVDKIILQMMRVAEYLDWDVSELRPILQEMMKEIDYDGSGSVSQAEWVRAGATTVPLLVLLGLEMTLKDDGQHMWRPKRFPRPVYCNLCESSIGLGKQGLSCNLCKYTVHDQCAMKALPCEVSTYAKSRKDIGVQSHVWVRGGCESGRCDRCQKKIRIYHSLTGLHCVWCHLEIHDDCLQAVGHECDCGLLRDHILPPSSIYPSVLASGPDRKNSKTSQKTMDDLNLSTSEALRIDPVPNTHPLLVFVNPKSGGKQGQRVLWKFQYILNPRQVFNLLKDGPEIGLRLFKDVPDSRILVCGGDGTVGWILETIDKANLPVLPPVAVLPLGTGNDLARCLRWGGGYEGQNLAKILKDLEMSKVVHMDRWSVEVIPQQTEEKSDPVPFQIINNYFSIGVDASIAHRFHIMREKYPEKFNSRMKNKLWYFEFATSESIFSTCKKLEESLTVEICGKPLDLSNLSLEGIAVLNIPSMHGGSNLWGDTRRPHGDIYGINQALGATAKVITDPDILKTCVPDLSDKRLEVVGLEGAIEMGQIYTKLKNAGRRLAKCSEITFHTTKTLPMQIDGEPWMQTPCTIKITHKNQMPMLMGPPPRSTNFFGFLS
Calcium/calmodulin-dependent protein kinase kinase 2 (Homo sapiens), sequence (Q96RR4 2-588 limits assumed): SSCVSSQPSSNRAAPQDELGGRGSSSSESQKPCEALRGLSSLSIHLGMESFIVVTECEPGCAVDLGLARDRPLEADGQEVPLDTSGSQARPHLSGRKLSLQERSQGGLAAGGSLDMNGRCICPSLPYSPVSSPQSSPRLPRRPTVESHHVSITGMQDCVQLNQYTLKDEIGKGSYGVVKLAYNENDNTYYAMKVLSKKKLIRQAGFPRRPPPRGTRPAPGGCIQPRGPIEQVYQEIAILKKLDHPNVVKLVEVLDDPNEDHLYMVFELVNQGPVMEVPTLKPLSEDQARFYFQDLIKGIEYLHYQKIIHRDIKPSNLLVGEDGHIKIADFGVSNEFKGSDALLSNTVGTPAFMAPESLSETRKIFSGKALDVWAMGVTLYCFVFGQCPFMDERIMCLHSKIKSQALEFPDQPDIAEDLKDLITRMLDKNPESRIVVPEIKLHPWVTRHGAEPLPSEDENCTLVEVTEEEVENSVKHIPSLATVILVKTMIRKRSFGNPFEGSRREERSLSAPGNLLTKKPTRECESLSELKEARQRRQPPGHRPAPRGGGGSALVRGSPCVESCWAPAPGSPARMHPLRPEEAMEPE
Serine/threonine-protein kinase WNK4 (Homo sapiens), sequence (Q96J92 whole entry): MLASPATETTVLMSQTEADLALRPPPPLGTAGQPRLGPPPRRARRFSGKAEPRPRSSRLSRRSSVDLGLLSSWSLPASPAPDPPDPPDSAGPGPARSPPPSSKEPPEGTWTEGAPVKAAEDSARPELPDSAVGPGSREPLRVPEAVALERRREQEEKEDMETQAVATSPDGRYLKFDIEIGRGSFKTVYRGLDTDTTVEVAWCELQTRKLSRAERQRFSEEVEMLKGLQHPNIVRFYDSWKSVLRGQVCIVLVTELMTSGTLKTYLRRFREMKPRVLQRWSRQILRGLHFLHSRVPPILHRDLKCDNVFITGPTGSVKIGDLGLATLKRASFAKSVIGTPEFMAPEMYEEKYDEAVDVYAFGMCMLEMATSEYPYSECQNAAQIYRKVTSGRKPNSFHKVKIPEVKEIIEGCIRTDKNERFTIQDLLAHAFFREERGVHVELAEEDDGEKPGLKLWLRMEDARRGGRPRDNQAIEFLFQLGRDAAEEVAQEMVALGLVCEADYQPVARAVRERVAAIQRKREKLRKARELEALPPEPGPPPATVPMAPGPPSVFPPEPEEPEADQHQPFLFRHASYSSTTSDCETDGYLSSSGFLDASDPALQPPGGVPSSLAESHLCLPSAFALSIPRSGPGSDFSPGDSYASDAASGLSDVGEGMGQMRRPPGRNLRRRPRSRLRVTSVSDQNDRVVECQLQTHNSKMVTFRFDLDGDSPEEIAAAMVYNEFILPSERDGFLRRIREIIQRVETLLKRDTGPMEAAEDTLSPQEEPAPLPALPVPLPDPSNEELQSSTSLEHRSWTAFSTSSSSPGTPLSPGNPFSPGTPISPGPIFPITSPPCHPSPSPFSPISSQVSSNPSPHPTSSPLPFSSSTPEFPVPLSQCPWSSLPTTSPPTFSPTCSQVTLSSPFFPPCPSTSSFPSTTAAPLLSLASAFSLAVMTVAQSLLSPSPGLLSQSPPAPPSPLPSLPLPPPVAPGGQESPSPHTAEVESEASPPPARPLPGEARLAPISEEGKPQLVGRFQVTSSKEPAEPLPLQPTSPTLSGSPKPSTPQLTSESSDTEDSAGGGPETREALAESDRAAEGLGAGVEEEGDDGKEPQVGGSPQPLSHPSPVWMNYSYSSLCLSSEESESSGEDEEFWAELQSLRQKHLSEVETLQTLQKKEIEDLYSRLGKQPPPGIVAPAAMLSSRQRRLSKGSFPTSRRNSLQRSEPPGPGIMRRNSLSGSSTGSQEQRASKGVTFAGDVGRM
Phosphatidylinositol 3-kinase catalytic subunit type 3 (Homo sapiens), sequence (Q8NEB9 whole entry): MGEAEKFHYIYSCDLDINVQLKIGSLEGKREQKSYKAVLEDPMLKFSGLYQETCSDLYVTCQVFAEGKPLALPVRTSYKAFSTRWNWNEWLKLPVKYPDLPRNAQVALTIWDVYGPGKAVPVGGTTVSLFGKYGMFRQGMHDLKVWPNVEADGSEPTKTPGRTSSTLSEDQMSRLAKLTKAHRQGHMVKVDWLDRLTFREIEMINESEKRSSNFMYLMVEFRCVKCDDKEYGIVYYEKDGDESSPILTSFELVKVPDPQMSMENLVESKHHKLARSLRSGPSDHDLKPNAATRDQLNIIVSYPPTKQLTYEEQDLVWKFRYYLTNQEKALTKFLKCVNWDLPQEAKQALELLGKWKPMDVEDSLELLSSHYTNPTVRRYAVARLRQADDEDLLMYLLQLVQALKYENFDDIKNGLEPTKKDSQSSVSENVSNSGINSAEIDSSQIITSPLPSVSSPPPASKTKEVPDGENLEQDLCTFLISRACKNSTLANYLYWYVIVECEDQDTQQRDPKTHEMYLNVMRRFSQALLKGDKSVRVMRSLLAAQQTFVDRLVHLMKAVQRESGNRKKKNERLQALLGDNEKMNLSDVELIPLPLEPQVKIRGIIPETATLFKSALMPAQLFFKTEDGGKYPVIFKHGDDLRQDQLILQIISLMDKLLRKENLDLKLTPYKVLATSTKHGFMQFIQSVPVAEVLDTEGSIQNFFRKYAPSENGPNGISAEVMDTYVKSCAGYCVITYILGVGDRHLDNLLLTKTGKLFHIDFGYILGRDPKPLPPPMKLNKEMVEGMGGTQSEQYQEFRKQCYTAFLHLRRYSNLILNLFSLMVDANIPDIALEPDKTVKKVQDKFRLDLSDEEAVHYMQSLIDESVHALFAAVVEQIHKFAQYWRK
MAP/microtubule affinity-regulating kinase 3 (Homo sapiens), sequence (P27448 whole entry, looked up): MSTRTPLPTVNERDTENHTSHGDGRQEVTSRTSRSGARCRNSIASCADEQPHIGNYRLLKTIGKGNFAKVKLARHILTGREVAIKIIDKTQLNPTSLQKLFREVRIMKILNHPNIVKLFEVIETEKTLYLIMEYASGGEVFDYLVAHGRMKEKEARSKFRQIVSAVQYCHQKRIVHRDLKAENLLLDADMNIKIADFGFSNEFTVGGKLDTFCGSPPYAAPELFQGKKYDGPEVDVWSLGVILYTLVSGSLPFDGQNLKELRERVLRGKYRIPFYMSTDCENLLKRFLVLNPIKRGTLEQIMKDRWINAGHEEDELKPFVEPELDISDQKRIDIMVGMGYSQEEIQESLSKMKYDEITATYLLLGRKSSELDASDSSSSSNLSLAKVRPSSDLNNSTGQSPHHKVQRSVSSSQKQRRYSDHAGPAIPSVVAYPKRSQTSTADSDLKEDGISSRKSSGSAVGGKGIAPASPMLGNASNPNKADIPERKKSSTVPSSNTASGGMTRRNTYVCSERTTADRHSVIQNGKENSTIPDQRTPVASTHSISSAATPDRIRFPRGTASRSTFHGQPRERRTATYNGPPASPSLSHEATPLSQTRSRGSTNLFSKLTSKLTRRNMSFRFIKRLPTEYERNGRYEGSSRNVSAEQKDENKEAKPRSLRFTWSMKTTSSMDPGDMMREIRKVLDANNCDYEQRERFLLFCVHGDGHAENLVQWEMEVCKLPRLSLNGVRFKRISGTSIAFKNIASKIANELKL
Serine/threonine-protein kinase 25 (Homo sapiens), sequence (O00506 whole entry, looked up): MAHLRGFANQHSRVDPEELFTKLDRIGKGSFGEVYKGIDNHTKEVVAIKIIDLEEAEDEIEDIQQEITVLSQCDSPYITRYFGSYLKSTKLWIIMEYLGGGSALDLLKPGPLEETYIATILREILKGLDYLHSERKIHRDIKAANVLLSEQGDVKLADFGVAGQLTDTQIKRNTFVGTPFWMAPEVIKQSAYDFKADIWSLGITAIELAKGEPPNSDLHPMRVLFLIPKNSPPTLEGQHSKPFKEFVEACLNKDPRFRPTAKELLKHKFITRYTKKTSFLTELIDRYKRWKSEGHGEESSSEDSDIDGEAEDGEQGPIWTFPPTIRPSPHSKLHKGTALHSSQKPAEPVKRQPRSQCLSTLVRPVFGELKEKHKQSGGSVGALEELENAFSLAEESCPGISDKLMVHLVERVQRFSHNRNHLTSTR

Structure (SMILES)	inhibition [1] [%]	inhibition [2] [%]	inhibition [3] [%]	inhibition [4] [%]	inhibition [5] [%]	inhibition [6] [%]	IC50 (Ephrin type-B receptor 4) [nM]	inhibition [7] [%]	inhibition [8] [%]	inhibition [9] [%]	inhibition [10] [%]	inhibition [11] [%]	inhibition (GEN2.2)
CCN1CCN(Cc2ccc(NC(=O)c3ccc(C)c(/C=C/c4cnc5[nH]ccc5c4OC)c3)cc2C(F)(F)F)CC1	14.6	-1.5	51.6	8.9	14.4	7.9	54	8.6	9.1	11.8	2.2	6.9	
CNc1cc(Oc2cc(C(=O)Nc3cc(-n4cnc(C)c4)cc(C(F)(F)F)c3)ccc2C)ncn1													inactive
CCN1CCN(Cc2ccc(NC(=O)c3ccc(C)c(Oc4ccnc5[nH]ccc45)c3)cc2C(F)(F)F)CC1	-8.4	11.2	36.8	7.8	33.2	-3	999	37	-0.7	-4.8	13	3.9	Active
